Laboratory results: ChEMBL document CHEMBL4196069 (Eur J Med Chem, 2018)
The source made the active and inactive calls. No cut-off for these calls is given here.

Assays:
Bel-7402 [1] = test: Induction of apoptosis in human Bel7402 cells assessed as necrotic cells at 0.125 uM after 72 hrs by Annexin V-FITC/propidium iodide staining based flow cytometry (reference value: 13.05%); assay type: functional
Bel-7402 [2] = test: Upregulation of Bax level in human Bel7402 cells after 72 hrs by Western blot analysis; assay type: functional, cell-based
In short: (§1)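 Bel-7402 cells were treated for 72 h at the indicated concentrations (0.125–0.5 µM) and lysed. Lysates were cleared at 14,000 g for 10 min at 4 °C, and 25 µg protein per lane was run on 10% SDS-PAGE and transferred to nitrocellulose. Membranes were blocked in 5% milk, probed overnight at 4 °C with monoclonal antibodies, and detected by ECL. Densitometry was normalized to GAPDH.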

Bel-7402 [3] = test: Downregulation of Bcl-2 level in human Bel7402 cells after 72 hrs by Western blot analysis; assay type: functional, cell-based; in short: as §1
Bel-7402 [4] = test: Cell cycle arrest in human Bel7402 cells assessed as accumulation at G1 phase at 0.5 uM after 72 hrs by propidium iodide staining-based flow cytometric method (reference value: 39.28%); assay type: functional
Bel-7402 [5] = test: Induction of apoptosis in human Bel7402 cells assessed as early apoptotic cells at 0.125 uM after 72 hrs by Annexin V-FITC/propidium iodide staining based flow cytometry (reference value: 1.65%); assay type: functional
Bel-7402 [6] = test: Cell cycle arrest in human Bel7402 cells assessed as accumulation at S phase at 0.125 uM after 72 hrs by propidium iodide staining-based flow cytometric method (reference value: 37.02%); assay type: functional
Bel-7402 [7] = test: Induction of apoptosis in human Bel7402 cells assessed as necrotic cells at 0.25 uM after 72 hrs by Annexin V-FITC/propidium iodide staining based flow cytometry (reference value: 13.05%); assay type: functional
Bel-7402 [8] = test: Antiproliferative activity against human Bel7402 cells after 72 hrs by MTT assay; assay type: functional, cell-based; conditions: Bel-7402, 72 h
In short: (§2)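 Cells pre-incubated 24 h at 37 °C in humidified 5% CO2, then exposed to compounds for 72 h. MTT (5 mg/mL) was added for 4 h, formazan was dissolved in DMSO, and OD was read at 570 nm. Vehicle control was 0.1% DMSO. IC50 was calculated from inhibition ratios as the mean ± SD of three independent experiments.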

Bel-7402 [9] = test: Induction of mitochondrial membrane depolarization in human Bel7402 cells assessed as cells with mitochondrial membrane potential loss at 0.5 uM after 24 to 48 hrs by JC-1 staining based flow cytometric analysis (reference value: 6.17%); assay type: functional
Bel-7402 [10] = test: Upregulation of p53 level in human Bel7402 cells after 72 hrs by Western blot analysis; assay type: functional, cell-based; in short: as §1
Bel-7402 [11] = test: Induction of apoptosis in human Bel7402 cells assessed as chromatin condensation at 0.125 to 0.25 uM after 48 hrs by Hoechst 33258 staining based fluorescent microscopic method; assay type: functional, cell-based
In short: (§3)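 Bel-7402 cells were seeded and grown 24 h, treated at 0.125, 0.25 and 0.5 µM for 48 h, then harvested by mild trypsinization and washed in PBS. They were stained with Hoechst 33258 for 15 min at room temperature in the dark and examined by fluorescence microscopy with a DAPI filter. Untreated cells served as control.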

Bel-7402 [12] = test: Induction of apoptosis in human Bel7402 cells assessed as late apoptotic cells at 0.5 uM after 72 hrs by Annexin V-FITC/propidium iodide staining based flow cytometry (reference value: 2.82%); assay type: functional
Bel-7402 [13] = test: Induction of apoptosis in human Bel7402 cells assessed as reduction in number of adherent cells at 0.125 to 0.25 uM after 48 hrs by Hoechst 33258 staining based fluorescent microscopic method; assay type: functional, cell-based; in short: as §3
PC-3 = test: Antiproliferative activity against human PC3 cells after 72 hrs by MTT assay; assay type: functional, cell-based; conditions: PC-3, 72 h; in short: as §2
Bel-7402 [14] = test: Upregulation of caspase-3 level in human Bel7402 cells at 0.125 to 0.5 uM after 72 hrs by Western blot analysis; assay type: functional, cell-based; in short: as §1
Bel-7402 [15] = test: Cell cycle arrest in human Bel7402 cells assessed as accumulation at S phase at 0.25 uM after 72 hrs by propidium iodide staining-based flow cytometric method (reference value: 37.02%); assay type: functional
Bel-7402 [16] = test: Induction of apoptosis in human Bel7402 cells assessed as necrotic cells at 0.5 uM after 72 hrs by Annexin V-FITC/propidium iodide staining based flow cytometry (reference value: 13.05%); assay type: functional
Bel-7402 [17] = test: Induction of apoptosis in human Bel7402 cells assessed as viable cells at 0.5 uM after 72 hrs by Annexin V-FITC/propidium iodide staining based flow cytometry (reference value: 82.48%); assay type: functional; conditions: Bel-7402, 72 h, read-out: Activity
Bel-7402 [18] = test: Induction of mitochondrial membrane depolarization in human Bel7402 cells assessed as cell with intact mitochondrial membrane potential at 0.25 uM after 24 to 48 hrs by JC-1 staining based flow cytometric analysis (reference value: 98.83%); assay type: functional
Bel-7402 [19] = test: Induction of mitochondrial membrane depolarization in human Bel7402 cells assessed as cells with mitochondrial membrane potential loss at 0.125 uM after 24 to 48 hrs by JC-1 staining based flow cytometric analysis (reference value: 6.17%); assay type: functional
Bel-7402 [20] = test: Cell cycle arrest in human Bel7402 cells assessed as accumulation at G2/M phase at 0.5 uM after 72 hrs by propidium iodide staining-based flow cytometric method (reference value: 23.71%); assay type: functional
Bel-7402 [21] = test: Induction of mitochondrial membrane depolarization in human Bel7402 cells assessed as cells with mitochondrial membrane potential loss at 0.25 uM after 24 to 48 hrs by JC-1 staining based flow cytometric analysis (reference value: 6.17%); assay type: functional
Bel-7402 [22] = test: Induction of cyto-c accumulation in human Bel7402 cells cytosol at 0.125 to 0.5 uM after 72 hrs by Western blot analysis; assay type: functional, cell-based; in short: as §1
Bel-7402 [23] = test: Cell cycle arrest in human Bel7402 cells assessed as accumulation at G2/M phase at 0.25 uM after 72 hrs by propidium iodide staining-based flow cytometric method (reference value: 23.71%); assay type: functional
Bel7402/5-FU = test: Antiproliferative activity against human Bel7402/5-FU cells after 72 hrs by MTT assay; assay type: functional, cell-based; in short: as §2
Bel-7402 [24] = test: Induction of apoptosis in human Bel7402 cells assessed as early apoptotic cells at 0.5 uM after 72 hrs by Annexin V-FITC/propidium iodide staining based flow cytometry (reference value: 1.65%); assay type: functional
Bel-7402 [25] = test: Induction of apoptosis in human Bel7402 cells assessed as viable cells at 0.25 uM after 72 hrs by Annexin V-FITC/propidium iodide staining based flow cytometry (reference value: 82.48%); assay type: functional; conditions: Bel-7402, 72 h, read-out: Activity
Bel-7402 [26] = test: Induction of mitochondrial membrane depolarization in human Bel7402 cells after 24 to 48 hrs by JC1 staining based flow cytometric analysis; assay type: functional, cell-based
Bel-7402 [27] = test: Cell cycle arrest in human Bel7402 cells assessed as accumulation at G1 phase at 0.125 uM after 72 hrs by propidium iodide staining-based flow cytometric method (reference value: 39.28%); assay type: functional
Bel-7402 [28] = test: Induction of apoptosis in human Bel7402 cells assessed as early apoptotic cells at 0.25 uM after 72 hrs by Annexin V-FITC/propidium iodide staining based flow cytometry (reference value: 1.65%); assay type: functional

**Q.** For `C[C@H]1CCC/C=C/[C@@H]2C[C@H](O)C[C@H]2[C@H](OC(=O)c2ccc(N(CCCl)CCCl)cc2)/C=C/C(=O)O1`, which Activity (Bel-7402 [1]) is on record?
**A.** The Activity was 3.45%.

**Q.** And the Activity (Bel-7402 [2])?
**A.** The Activity was “Dose-dependent effect”.

**Q.** What about the Activity (Bel-7402 [3]) of the same molecule?
**A.** The Activity was “Dose-dependent effect”.

**Q.** And the Activity (Bel-7402 [4])?
**A.** The Activity was 58.17%.

**Q.** And the Activity (Bel-7402 [5])?
**A.** Its Activity is 10.49%.

**Q.** And the Activity (Bel-7402 [6])?
**A.** The Activity was 36.28%.

**Q.** And the Activity (Bel-7402 [7])?
**A.** The Activity was 3.21%.

**Q.** And the IC50 (Bel-7402 [8])?
**A.** Its IC50 is 0.25 µM.

**Q.** And the Activity (Bel-7402 [9])?
**A.** The Activity was 43.85%.

**Q.** What about the Activity (Bel-7402 [10]) of the same molecule?
**A.** The Activity was “Dose-dependent effect”.

**Q.** And the Activity (Bel-7402 [11])?
**A.** Its Activity is “Active”.

**Q.** And the Activity (Bel-7402 [12])?
**A.** The Activity was 18.48%.

**Q.** What about the Activity (Bel-7402 [13]) of the same molecule?
**A.** The Activity was “Active”.

**Q.** And the IC50 (PC-3)?
**A.** Its IC50 is 9.37 µM.

**Q.** And the Activity (Bel-7402 [14])?
**A.** Its Activity is “Active”.

**Q.** What about the Activity (Bel-7402 [15]) of the same molecule?
**A.** The Activity was 32.48%.

**Q.** What about the Activity (Bel-7402 [16]) of the same molecule?
**A.** The Activity was 3.87%.

**Q.** What about the viability at 0.5 µM (Bel-7402 [17]) of the same molecule?
**A.** Its viability at 0.5 µM is 38.5%.

**Q.** And the Activity (Bel-7402 [18])?
**A.** The Activity was 70.4%.

**Q.** And the Activity (Bel-7402 [19])?
**A.** Its Activity is 16.06%.

**Q.** What about the Activity (Bel-7402 [20]) of the same molecule?
**A.** The Activity was 11.69%.

**Q.** And the Activity (Bel-7402 [21])?
**A.** Its Activity is 29.5%.

**Q.** What about the Activity (Bel-7402 [22]) of the same molecule?
**A.** Its Activity is “Active”.

**Q.** What about the Activity (Bel-7402 [23]) of the same molecule?
**A.** The Activity was 13.27%.

**Q.** What about the IC50 (Bel7402/5-FU) of the same molecule?
**A.** The IC50 was 0.84 µM.

**Q.** And the Activity (Bel-7402 [24])?
**A.** Its Activity is 39.11%.

**Q.** And the viability at 0.25 µM (Bel-7402 [25])?
**A.** The viability at 0.25 µM was 62.9%.

**Q.** And the Activity (Bel-7402 [26])?
**A.** Its Activity is “Dose-dependent effect”.

**Q.** What about the Activity (Bel-7402 [27]) of the same molecule?
**A.** Its Activity is 43.8%.

**Q.** What about the Activity (Bel-7402 [28]) of the same molecule?
**A.** The Activity was 22.69%.
